Converted amounts (≈) assume the structure as drawn.
Columns and labels:
Klebsiella pneumoniae [1] = experiment: Antibacterial activity against carbapenemase positive Klebsiella pneumoniae BAA 1705 after 24 hrs by resazurin dye based microdilution assay; format: functional; settings: BAA 1705, 24 h
Method in brief: (§1)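 MIC taken as the lowest concentration giving visible inhibition and/or by resazurin (1 mg/mL). Gentamicin was the control. Run in duplicate, repeated at least three times.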

Candida albicans [2] = experiment: Growth inhibition of Candida albicans ATCC 10231 at 125 ug/ml incubated for 48 hrs under dark condition by broth microdilution method relative to control; format: functional; settings: ATCC 10231, 48 h, read-out: GI
Method in brief: (§2)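 CLSI M27-A3 broth microdilution in RPMI-1640, DMSO ≤1%. Inoculum 1-5 × 10^3 CFU/mL. Incubated 48 h at 30 °C, dark. % inhibition = 100 − (OD405 test − sterility control)/(OD405 growth control − sterility control), with growth and sterility control wells. Triplicate.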

Trypanosoma cruzi = experiment: Antitrypanosomal activity against Trypanosoma cruzi Tulahuen intracellular amastigote harboring LacZ infected in human U937 cells after 72 hrs by CPRG/Nonidet reagent based spectrophotometric method; format: functional, cell-based; settings: U-937, 72 h
Method in brief: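 U-937 cells at 2.5 × 10^5 cells/mL in RPMI-1640 with 10% serum and 0.1 µg/mL PMA were infected with β-galactosidase-transfected Tulahuen epimastigotes at 5 parasites per cell. Infected cells were exposed to 50, 12.5, 3.125 and 0.78 µg/mL for 72 h. CPRG (100 uM) and 0.1% Nonidet P-40 were added for 3 h, read at 570 nm. EC50 by Probit. Triplicate, at least two experiments; benznidazole as reference.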

Candida albicans [3] = experiment: Growth inhibition of Candida albicans ATCC 10231 at 7.8 ug/ml incubated for 48 hrs under dark condition by broth microdilution method relative to control; format: functional; settings: ATCC 10231, 48 h, read-out: GI; method in brief: as §2
Leishmania panamensis = experiment: Antileshmanial activity against EpiR/GFP fused Leishmania panamensis MHOM/CO/87/UA140 intracellular amastigotes infected in human […] cells after 72 hrs by flow cytometric method; format: functional, cell-based; settings: MHOM/CO/87/UA140, 72 h
Method in brief: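 PMA-treated U-937 cells (3 × 10^5 cells/mL) infected with stationary-phase GFP L. panamensis promastigotes (15:1), 3 h at 34 °C, then washed. After 24 h, compounds added at 50, 12.5, 3.125 and 0.78 µg/mL for 72 h at 37 °C. EC50 by Probit; triplicate, two experiments.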

Neisseria gonorrhoeae = experiment: Antibacterial activity against beta lactamase positive Neisseria gonorrhoeae ATCC 31426 by oxidase test; format: functional
Method in brief: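 Agar dilution MIC on GC agar with 1% isovitalex containing increasing compound concentrations. Plates inoculated with about 1×10^4 CFU (5 µL). MIC is the lowest concentration that inhibited growth, with growth confirmed by oxidase test. Run in duplicate, repeated at least three times.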

Plasmodium falciparum = experiment: Antiplasmodial activity against chloroquine-sensitive Plasmodium falciparum 3D7 assessed as reduction in parasitic LDH activity after 48 hrs by Malstat reagent based […] method; format: functional; settings: 3D7, 48 h
Method in brief: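 Unsynchronized P. falciparum 3D7 at 0.5% parasitemia and 1% hematocrit in RPMI with 3% Albumax II. Exposed to 100, 25, 6.25 and 1.56 µg/mL for 48 h at 37 °C under 90% N2/5% CO2/5% O2. After three freeze-thaw cycles, LDH measured with Malstat and NBT/PES, 1 h in the dark, read at 650 nm. IC50 by Probit; triplicate, ≥2 experiments.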

Pseudomonas aeruginosa = experiment: Antibacterial activity against Pseudomonas aeruginosa ATCC 27853 after 24 hrs by resazurin dye based microdilution assay; format: functional; settings: ATCC 27853, 24 h; method in brief: as §1
Cryptococcus neoformans [4] = experiment: Growth inhibition of Cryptococcus neoformans ATCC 32264 at 31.25 ug/ml incubated for 48 hrs under dark condition by broth microdilution method relative to control; format: functional; settings: ATCC 32264, 48 h, read-out: GI; method in brief: as §2
Cryptococcus neoformans [5] = experiment: Growth inhibition of Cryptococcus neoformans ATCC 32264 at 125 ug/ml incubated for 48 hrs under dark condition by broth microdilution method relative to control; format: functional; settings: ATCC 32264, 48 h, read-out: GI; method in brief: as §2
Staphylococcus aureus [6] = experiment: Antibacterial activity against vancomycin-intermediate Staphylococcus aureus after 24 hrs by resazurin dye based microdilution assay; format: functional; method in brief: as §1
Candida albicans [7] = experiment: Antifungal activity against Candida albicans ATCC 10231 incubated for 48 hrs under dark condition by broth microdilution method; format: functional; settings: ATCC 10231, 48 h
Method in brief: (§3)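 CLSI M27-A3 broth microdilution in RPMI-1640, DMSO ≤1%, compounds at 250-0.98 µg/mL final. Inoculum 1-5 × 10^3 CFU/mL. Incubated 48 h at 30 °C in a moist dark chamber, read at OD405. MIC80 and MIC50 taken from % inhibition dose-response curves (mean ± SEM, triplicate). Amphotericin B was the positive control.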

Candida albicans [8] = experiment: Growth inhibition of Candida albicans ATCC 10231 at 31.25 ug/ml incubated for 48 hrs under dark condition by broth microdilution method relative to control; format: functional; settings: ATCC 10231, 48 h, read-out: GI; method in brief: as §2
Cryptococcus neoformans [9] = experiment: Growth inhibition of Cryptococcus neoformans ATCC 32264 at 15.62 ug/ml incubated for 48 hrs under dark condition by broth microdilution method relative to control; format: functional; settings: ATCC 32264, 48 h, read-out: GI; method in brief: as §2
Cryptococcus neoformans [10] = experiment: Growth inhibition of Cryptococcus neoformans ATCC 32264 at 250 ug/ml incubated for 48 hrs under dark condition by broth microdilution method relative to control; format: functional; settings: ATCC 32264, 48 h, read-out: GI; method in brief: as §2
Klebsiella pneumoniae [11] = experiment: Antibacterial activity against ESBL positive Klebsiella pneumoniae ATCC 700603 after 24 hrs by resazurin dye based microdilution assay; format: functional; settings: Klebsiella pneumoniae, 700603, 24 h; method in brief: as §1
Candida albicans [12] = experiment: Growth inhibition of Candida albicans ATCC 10231 at 250 ug/ml incubated for 48 hrs under dark condition by broth microdilution method relative to control; format: functional; settings: ATCC 10231, 48 h, read-out: GI; method in brief: as §2
Candida albicans [13] = experiment: Growth inhibition of Candida albicans ATCC 10231 at 3.4 ug/ml incubated for 48 hrs under dark condition by broth microdilution method relative to control; format: functional; settings: ATCC 10231, 48 h, read-out: GI
Staphylococcus aureus [14] = experiment: Antibacterial activity against methicillin-sensitive Staphylococcus aureus ATCC 25923 after 24 hrs by resazurin dye based microdilution assay; format: functional; settings: ATCC 25923, 24 h; method in brief: as §1
Staphylococcus aureus [15] = experiment: Antibacterial activity against methicillin-resistant Staphylococcus aureus ATCC 43300 after 24 hrs by resazurin dye based microdilution assay; format: functional; settings: ATCC 43300, 24 h
Method in brief: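 Broth microdilution in Mueller Hinton broth, inoculum 5 × 10^5 – 8 × 10^5. Compound stocks diluted in MHB with 5% DMSO and 0.1% Tween 80. Incubation 24 h at 35-37 °C. MIC is the lowest concentration with visible growth inhibition and/or by resazurin (1 mg/mL) read-out. Gentamicin as control. Run in duplicate, replicated at least three times.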

U-937 = experiment: Cytotoxicity against human U937 cells after 72 hrs by MTT assay; format: cell-based; settings: u-937, 72 h
Method in brief: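 Exponentially growing U-937 at 1 × 10^5 cells/mL in RPMI-1640 with 10% FBS were exposed to 200, 50, 12.5 and 3.125 µg/mL for 72 h at 37 °C, 5% CO2. MTT for 3 h, stopped with isopropanol/SDS, formazan read at 570 nm, blank-corrected. LC50 by Probit from % viability against untreated cells. Triplicate, at least two independent experiments.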

Cryptococcus neoformans [16] = experiment: Growth inhibition of Cryptococcus neoformans ATCC 32264 at 3.4 ug/ml incubated for 48 hrs under dark condition by broth microdilution method relative to control; format: functional; settings: ATCC 32264, 48 h, read-out: GI
Cryptococcus neoformans [17] = experiment: Antifungal activity against Cryptococcus neoformans ATCC 32264 incubated for 48 hrs under dark condition by broth microdilution method; format: functional; settings: ATCC 32264, 48 h; method in brief: as §3
Escherichia coli = experiment: Antibacterial activity against Escherichia coli ATCC 25922 after 24 hrs by resazurin dye based microdilution assay; format: functional; settings: ATCC 25922, 24 h; method in brief: as §1
Candida albicans [18] = experiment: Growth inhibition of Candida albicans ATCC 10231 at 15.62 ug/ml incubated for 48 hrs under dark condition by broth microdilution method relative to control; format: functional; settings: ATCC 10231, 48 h, read-out: GI; method in brief: as §2
Cryptococcus neoformans [19] = experiment: Growth inhibition of Cryptococcus neoformans ATCC 32264 at 7.8 ug/ml incubated for 48 hrs under dark condition by broth microdilution method relative to control; format: functional; settings: ATCC 32264, 48 h, read-out: GI; method in brief: as §2
Candida albicans [20] = experiment: Growth inhibition of Candida albicans ATCC 10231 at 62.5 ug/ml incubated for 48 hrs under dark condition by broth microdilution method relative to control; format: functional; settings: ATCC 10231, 48 h, read-out: GI; method in brief: as §2
Cryptococcus neoformans [21] = experiment: Growth inhibition of Cryptococcus neoformans ATCC 32264 at 62.5 ug/ml incubated for 48 hrs under dark condition by broth microdilution method relative to control; format: functional; settings: ATCC 32264, 48 h, read-out: GI; method in brief: as §2

**Q.** With `COc1cc(C2=NN(c3ccccc3)C(c3cccc(Nc4ccnc5cc(Cl)ccc45)c3)C2)cc(OC)c1OC` (stereo not given) as the compound, how does the MIC (Klebsiella pneumoniae [1]) read?
**A.** Its MIC is greater than 1000 µg/mL.

**Q.** And the inhibition of growth at 125 µg/mL (Candida albicans [2])?
**A.** The inhibition of growth at 125 µg/mL was 42.3%.

**Q.** And the EC50 (Trypanosoma cruzi)?
**A.** The EC50 was 21.6 µg/mL (≈ 38.2 µM).

**Q.** What about the inhibition of growth at 7.8 µg/mL (Candida albicans [3]) of the same compound?
**A.** The inhibition of growth at 7.8 µg/mL was 6.63%.

**Q.** And the EC50 (Leishmania panamensis)?
**A.** Its EC50 is 13.4 µg/mL (≈ 23.7 µM).

**Q.** And the MIC (Neisseria gonorrhoeae)?
**A.** Its MIC is greater than 1000 µg/mL.

**Q.** And the EC50 (Plasmodium falciparum)?
**A.** The EC50 was 15.5 µg/mL (≈ 27.4 µM).

**Q.** What about the MIC (Pseudomonas aeruginosa) of the same compound?
**A.** Its MIC is greater than 1000 µg/mL.

**Q.** What about the inhibition of growth at 31.25 µg/mL (Cryptococcus neoformans [4]) of the same compound?
**A.** Its inhibition of growth at 31.25 µg/mL is 1.65%.

**Q.** And the inhibition of growth at 125 µg/mL (Cryptococcus neoformans [5])?
**A.** The inhibition of growth at 125 µg/mL was 18.3%.

**Q.** What about the MIC (Staphylococcus aureus [6]) of the same compound?
**A.** Its MIC is greater than 1000 µg/mL.

**Q.** What about the MIC50 (Candida albicans [7]) of the same compound?
**A.** Its MIC50 is 250 µg/mL (≈ 442 µM).

**Q.** What about the MIC80 (Candida albicans [7]) of the same compound?
**A.** Its MIC80 is no less than 250 µg/mL.

**Q.** What about the inhibition of growth at 31.25 µg/mL (Candida albicans [8]) of the same compound?
**A.** Its inhibition of growth at 31.25 µg/mL is 13.4%.

**Q.** And the inhibition of growth at 15.62 µg/mL (Cryptococcus neoformans [9])?
**A.** Its inhibition of growth at 15.62 µg/mL is 0.13%.

**Q.** What about the inhibition of growth at 250 µg/mL (Cryptococcus neoformans [10]) of the same compound?
**A.** Its inhibition of growth at 250 µg/mL is 58.6%.

**Q.** And the MIC (Klebsiella pneumoniae [11])?
**A.** Its MIC is greater than 1000 µg/mL.

**Q.** And the inhibition of growth at 250 µg/mL (Candida albicans [12])?
**A.** The inhibition of growth at 250 µg/mL was 60.5%.

**Q.** And the inhibition of growth at 3.4 µg/mL (Candida albicans [13])?
**A.** Its inhibition of growth at 3.4 µg/mL is 4.16%.

**Q.** And the MIC (Staphylococcus aureus [14])?
**A.** The MIC was greater than 1000 µg/mL.

**Q.** What about the MIC (Staphylococcus aureus [15]) of the same compound?
**A.** Its MIC is greater than 1000 µg/mL.

**Q.** What about the LC50 (U-937) of the same compound?
**A.** Its LC50 is greater than 200 µg/mL.

**Q.** And the inhibition of growth at 3.4 µg/mL (Cryptococcus neoformans [16])?
**A.** The inhibition of growth at 3.4 µg/mL was 0%.

**Q.** What about the MIC50 (Cryptococcus neoformans [17]) of the same compound?
**A.** The MIC50 was 250 µg/mL (≈ 442 µM).

**Q.** And the MIC80 (Cryptococcus neoformans [17])?
**A.** The MIC80 was no less than 250 µg/mL.

**Q.** What about the MIC (Escherichia coli) of the same compound?
**A.** Its MIC is greater than 1000 µg/mL.

**Q.** What about the inhibition of growth at 15.62 µg/mL (Candida albicans [18]) of the same compound?
**A.** Its inhibition of growth at 15.62 µg/mL is 11.6%.

**Q.** What about the inhibition of growth at 7.8 µg/mL (Cryptococcus neoformans [19]) of the same compound?
**A.** The inhibition of growth at 7.8 µg/mL was 0%.

**Q.** What about the inhibition of growth at 62.5 µg/mL (Candida albicans [20]) of the same compound?
**A.** The inhibition of growth at 62.5 µg/mL was 23.4%.

**Q.** What about the inhibition of growth at 62.5 µg/mL (Cryptococcus neoformans [21]) of the same compound?
**A.** The inhibition of growth at 62.5 µg/mL was 16.2%.
